Calls of active or inactive are those of the source. No cut-off for these calls is given here.
Columns and labels:
[1] = species: Rattus norvegicus; test: Agonist activity at AMPA receptor in rat purkinje neurons assessed as potentiation of glutamate-induced transmembrane current at 30 uM by patch-clamp technique relative to kainate; type: functional
In short: (§1)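 Whole-cell patch-clamp on Purkinje neurons freshly dissociated from cerebellum of 14-18 day old rats. Slices were incubated 1 h in saline, then treated with Pronase and collagenase at 34 °C under O2 and triturated. Extracellular saline was HEPES-buffered, pH 7.32, with KCl/EGTA/ATP pipette solution. Agonist (kainate or glutamate) was applied with or without compound by fast perfusion. Potentiation was taken relative to the agonist-alone current.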

[2] = species: Rattus norvegicus; test: Agonist activity at AMPA receptor in rat purkinje neurons assessed as potentiation of kainate-induced transmembrane current at 30 uM by patch-clamp technique relative to kainate; type: functional; in short: as §1
[3] = species: Rattus norvegicus; test: Agonist activity at AMPA receptor in rat purkinje neurons assessed as potentiation of 1000 uM kainate-induced transmembrane current at 30 uM by patch-clamp technique relative to kainate; type: functional; in short: as §1
[4] = species: Rattus norvegicus; test: Agonist activity at AMPA receptor in rat purkinje neurons assessed as potentiation of 4000 uM kainate-induced transmembrane current at 30 uM by patch-clamp technique relative to kainate; type: functional; in short: as §1
[5] = molecular target: T1, Glutamate NMDA receptor (Rattus norvegicus) (UniProt P35439+Q00959+Q00960+Q00961+Q62645+Q8VHN2+Q9R1M7); test: Antagonist activity at NMDA receptor in rat cerebral cortex neurons assessed as 50 uM NMDA-induced current at 0.5 uM relative to control; type: functional, tissue-based; parameters: scale not given: the % may be the effect or the level left
In short: (§2)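 Whole-cell currents were evoked by NMDA (50, 100, 5000 or 10000 µM) in a heterogeneous primary culture of rat cerebral cortex neurons. Compound was tested at 0.5-30 µM. Current amplitude was expressed as percent of the NMDA-alone control.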

[6] = molecular target: T1, Glutamate NMDA receptor (Rattus norvegicus); test: Antagonist activity at NMDA receptor in rat cerebral cortex neurons assessed as 50 uM NMDA-induced current at 2 uM relative to control; type: functional, tissue-based; parameters: scale not given: the % may be the effect or the level left; in short: as §2
[7] = molecular target: T1, Glutamate NMDA receptor (Rattus norvegicus); test: Antagonist activity at NMDA receptor in rat cerebral cortex neurons assessed as 50 uM NMDA-induced current at 5 uM relative to control; type: functional, tissue-based; parameters: scale not given: the % may be the effect or the level left; in short: as §2
[8] = molecular target: T1, Glutamate NMDA receptor (Rattus norvegicus); test: Antagonist activity at NMDA receptor in rat cerebral cortex neurons assessed as 50 uM NMDA-induced current at 10 uM relative to control; type: functional, tissue-based; parameters: scale not given: the % may be the effect or the level left; in short: as §2
[9] = molecular target: T1, Glutamate NMDA receptor (Rattus norvegicus); test: Antagonist activity at NMDA receptor in rat cerebral cortex neurons assessed as 50 uM NMDA-induced current at 30 uM relative to control; type: functional, tissue-based; parameters: scale not given: the % may be the effect or the level left; in short: as §2
[10] = molecular target: T1, Glutamate NMDA receptor (Rattus norvegicus); test: Antagonist activity at NMDA receptor in rat cerebral cortex neurons assessed as 100 uM NMDA-induced current at 0.5 uM relative to control; type: functional, tissue-based; parameters: scale not given: the % may be the effect or the level left; in short: as §2
[11] = molecular target: T1, Glutamate NMDA receptor (Rattus norvegicus); test: Antagonist activity at NMDA receptor in rat cerebral cortex neurons assessed as 100 uM NMDA-induced current at 1 uM relative to control; type: functional, tissue-based; parameters: scale not given: the % may be the effect or the level left; in short: as §2
[12] = molecular target: T1, Glutamate NMDA receptor (Rattus norvegicus); test: Antagonist activity at NMDA receptor in rat cerebral cortex neurons assessed as 100 uM NMDA-induced current at 2 uM relative to control; type: functional, tissue-based; parameters: scale not given: the % may be the effect or the level left; in short: as §2
[13] = molecular target: T1, Glutamate NMDA receptor (Rattus norvegicus); test: Antagonist activity at NMDA receptor in rat cerebral cortex neurons assessed as 100 uM NMDA-induced current at 5 uM relative to control; type: functional, tissue-based; parameters: scale not given: the % may be the effect or the level left; in short: as §2
[14] = molecular target: T1, Glutamate NMDA receptor (Rattus norvegicus); test: Antagonist activity at NMDA receptor in rat cerebral cortex neurons assessed as 100 uM NMDA-induced current at 10 uM relative to control; type: functional, tissue-based; parameters: scale not given: the % may be the effect or the level left; in short: as §2
[15] = molecular target: T1, Glutamate NMDA receptor (Rattus norvegicus); test: Antagonist activity at NMDA receptor in rat cerebral cortex neurons assessed as 100 uM NMDA-induced current at 30 uM relative to control; type: functional, tissue-based; parameters: scale not given: the % may be the effect or the level left; in short: as §2
[16] = molecular target: T1, Glutamate NMDA receptor (Rattus norvegicus); test: Antagonist activity at NMDA receptor in rat cerebral cortex neurons assessed as 5000 uM NMDA-induced current at 0.5 uM relative to control; type: functional, tissue-based; parameters: scale not given: the % may be the effect or the level left; in short: as §2
[17] = molecular target: T1, Glutamate NMDA receptor (Rattus norvegicus); test: Antagonist activity at NMDA receptor in rat cerebral cortex neurons assessed as 5000 uM NMDA-induced current at 1 uM relative to control; type: functional, tissue-based; parameters: scale not given: the % may be the effect or the level left; in short: as §2
[18] = molecular target: T1, Glutamate NMDA receptor (Rattus norvegicus); test: Antagonist activity at NMDA receptor in rat cerebral cortex neurons assessed as 5000 uM NMDA-induced current at 2 uM relative to control; type: functional, tissue-based; parameters: scale not given: the % may be the effect or the level left; in short: as §2
[19] = molecular target: T1, Glutamate NMDA receptor (Rattus norvegicus); test: Antagonist activity at NMDA receptor in rat cerebral cortex neurons assessed as 5000 uM NMDA-induced current at 5 uM relative to control; type: functional, tissue-based; parameters: scale not given: the % may be the effect or the level left; in short: as §2
[20] = molecular target: T1, Glutamate NMDA receptor (Rattus norvegicus); test: Antagonist activity at NMDA receptor in rat cerebral cortex neurons assessed as 5000 uM NMDA-induced current at 10 uM relative to control; type: functional, tissue-based; parameters: scale not given: the % may be the effect or the level left; in short: as §2
[21] = molecular target: T1, Glutamate NMDA receptor (Rattus norvegicus); test: Antagonist activity at NMDA receptor in rat cerebral cortex neurons assessed as 5000 uM NMDA-induced current at 30 uM relative to control; type: functional, tissue-based; parameters: scale not given: the % may be the effect or the level left; in short: as §2
[22] = species: Rattus norvegicus; test: Agonist activity at AMPA receptor in rat purkinje neurons assessed as increase in potentiation of kainate-induced transmembrane current at 30 uM by patch-clamp technique relative to S-ethyl-N-allyl-N',N'-dibenzylisothiourea hydroiodide; type: functional
[23] = molecular target: T1, Glutamate NMDA receptor (Rattus norvegicus); test: Antagonist activity at NMDA receptor in rat cerebral cortex neurons assessed as 10000 uM NMDA-induced current at 0.5 uM relative to control; type: functional, tissue-based; parameters: scale not given: the % may be the effect or the level left; in short: as §2
[24] = molecular target: T1, Glutamate NMDA receptor (Rattus norvegicus); test: Antagonist activity at NMDA receptor in rat cerebral cortex neurons assessed as 10000 uM NMDA-induced current at 1 uM relative to control; type: functional, tissue-based; parameters: scale not given: the % may be the effect or the level left; in short: as §2
[25] = molecular target: T1, Glutamate NMDA receptor (Rattus norvegicus); test: Antagonist activity at NMDA receptor in rat cerebral cortex neurons assessed as 10000 uM NMDA-induced current at 2 uM relative to control; type: functional, tissue-based; parameters: scale not given: the % may be the effect or the level left; in short: as §2
[26] = molecular target: T1, Glutamate NMDA receptor (Rattus norvegicus); test: Antagonist activity at NMDA receptor in rat cerebral cortex neurons assessed as 10000 uM NMDA-induced current at 5 uM relative to control; type: functional, tissue-based; parameters: scale not given: the % may be the effect or the level left; in short: as §2
[27] = molecular target: T1, Glutamate NMDA receptor (Rattus norvegicus); test: Antagonist activity at NMDA receptor in rat cerebral cortex neurons assessed as 10000 uM NMDA-induced current at 10 uM relative to control; type: functional, tissue-based; parameters: scale not given: the % may be the effect or the level left; in short: as §2
[28] = molecular target: T1, Glutamate NMDA receptor (Rattus norvegicus); test: Antagonist activity at NMDA receptor in rat cerebral cortex neurons assessed as 10000 uM NMDA-induced current at 30 uM relative to control; type: functional, tissue-based; parameters: scale not given: the % may be the effect or the level left; in short: as §2
[29] = species: Rattus norvegicus; test: Agonist activity at AMPA receptor in rat purkinje neurons assessed as potentiation of 500 uM kainate-induced transmembrane current at 50 uM relative to kainate; type: functional; in short: as §1
[30] = species: Rattus norvegicus; test: Agonist activity at AMPA receptor in rat purkinje neurons assessed as potentiation of 500 uM glutamate-induced transmembrane current at 30 uM relative to glutamate; type: functional; in short: as §1
[31] = molecular target: T1, Glutamate NMDA receptor (Rattus norvegicus); test: Antagonist activity at NMDA receptor in rat cerebral cortex neurons assessed as 50 uM NMDA-induced current at 1 uM relative to control; type: functional; parameters: scale not given: the % may be the effect or the level left; in short: as §2

With `C=CC/N=C(\SCC)N(Cc1ccccc1)Cc1ccccc1` the Activity [1] was “Active”, the Activity [2] was “Active” and the Activity [3] was 290%. It also gave an Activity [4] of 132%, an Activity [5] of 98% and an Activity [6] of 48%. The Activity [7] was 34%, the Activity [8] was 31% and the Activity [9] was 11%. It also gave an Activity [10] of 99%, an Activity [11] of 48% and an Activity [12] of 55%. For the same molecule, the Activity [13] was 35%, the Activity [14] was 23% and the Activity [15] was 8%. The Activity [16] was 59%, the Activity [17] was 35% and the Activity [18] was 36%. It also gave an Activity [19] of 20%, an Activity [20] of 14% and an Activity [21] of 4%. The Activity [22] was 5%, the Activity [23] was 45% and the Activity [24] was 35%. For the same molecule, the Activity [25] was 26%, the Activity [26] was 16% and the Activity [27] was 10%. For the same molecule, the Activity [28] was 3%, the Activity [29] was “Active” and the fold change (FC) [30] was 26.9. For the same molecule, the Activity [31] was 68%.

`NS(=O)(=O)c1cc2c(cc1Cl)NC(C1CC3C=CC1C3)NS2(=O)=O` (configuration not stated) was tested, and the Activity [1] was “Active”, the Activity [2] was “Active” and the Activity [3] was 150%. The Activity [4] was 60%, the Activity [29] was “Active” and the fold change (FC) [30] was 7.
